Assay results pooled from the literature.
Protocols differ between the studies behind these lines. Converted amounts (≈) assume the structure as drawn.
Organism: Staphylococcus epidermidis

SMILES | observed | technique | strain | time | notes | quantity | result
CN[C@H](CC(C)C)C(=O)N[C@H]1C(=O)N[C@@H](CC(N)=O)C(=O)N[C@H]2C(=O)N[C@H]3C(=O)N[C@H](C(=O)N[C@H](C(=O)O)c4cc(O)cc(O)c4-c4cc3ccc4O)[C@H](O)c3ccc(c(Cl)c3)Oc3cc2cc(c3O[C@@H]2O[C@H](CO)[C@@H](O)[C@H](O)[C@H]2O[C@H]2C[C@](C)(N)[C@H](O)[C@H](C)O2)Oc2ccc(cc2Cl)[C@H]1O | microbial growth |  | ATCC14990 |  |  | MIC | 0.5 µg/mL
CCCCCCCCCC(=O)N[C@@H](Cc1c[nH]c2ccccc12)C(=O)N[C@H](CC(N)=O)C(=O)N[C@@H](CC(=O)O)C(=O)N[C@@H]1C(=O)NCC(=O)N[C@@H](CCCN)C(=O)N[C@@H](CC(=O)O)C(=O)N[C@H](C)C(=O)N[C@@H](CC(=O)O)C(=O)NCC(=O)N[C@H](CO)C(=O)N[C@@H]([C@H](C)CC(=O)O)C(=O)N[C@@H](CC(=O)c2ccccc2N)C(=O)O[C@@H]1C | microbial growth | broth dilution | ATCC35984 |  | drug-resistant strain | MIC | 1 µg/mL
CN[C@H](CC(C)C)C(=O)N[C@H]1C(=O)N[C@@H](CC(N)=O)C(=O)N[C@H]2C(=O)N[C@H]3C(=O)N[C@H](C(=O)N[C@H](C(=O)O)c4cc(O)cc(O)c4-c4cc3ccc4O)[C@H](O)c3ccc(c(Cl)c3)Oc3cc2cc(c3O[C@@H]2O[C@H](CO)[C@@H](O)[C@H](O)[C@H]2O[C@H]2C[C@](C)(N)[C@H](O)[C@H](C)O2)Oc2ccc(cc2Cl)[C@H]1O | microbial growth | broth dilution | 12228 | 16 h |  | MIC | 1.56 µM
CCCCCC/C=C\CCCCCCCCCc1cc(O)cc(O)c1 | microbial growth | broth dilution | ATCC35984 |  | drug-resistant strain | MIC | > 64 µg/mL
Cc1ccc2[nH]c3c(c2c1)CCCC3NCCc1ccc(O)cc1 (centres unmarked) | microbial growth | broth dilution | MRSE |  |  | MIC | 16 µg/mL
CN[C@H](CC(C)C)C(=O)N[C@H]1C(=O)N[C@@H](CC(N)=O)C(=O)N[C@H]2C(=O)N[C@H]3C(=O)N[C@H](C(=O)N[C@H](C(=O)O)c4cc(O)cc(O)c4-c4cc3ccc4O)[C@H](O)c3ccc(c(Cl)c3)Oc3cc2cc(c3O[C@@H]2O[C@H](CO)[C@@H](O)[C@H](O)[C@H]2O[C@H]2C[C@](C)(N)[C@H](O)[C@H](C)O2)Oc2ccc(cc2Cl)[C@H]1O | microbial growth | broth dilution | 12228 |  |  | MIC | 0.78 µM
Cc1ccc2[nH]c3c(c2c1)CCCC3NCCc1ccc(Br)cc1 (centres unmarked) | microbial growth | broth dilution | MRSE |  |  | MIC | 4 µg/mL
Cc1c(NN=C(C#N)C2=NC(=O)CS2)c(=O)n(-c2ccccc2)n1C | microbial killing | broth dilution |  |  |  | MBC | 1 µg/mL (≈ 2.82 µM)
